This is a sample that favours compounds with a hit; in the whole collection about 2.2% have one here.
Runt-SMMHC FRET – Runt domain-CBFb-SMMHC interaction inhibition. Q01196+Q13951. Cerulean-Runt/Venus-CBFb-SMMHC FRET ratio 530/480, 1 h. inhibition, % at 20 µM. 220,000 tested, 0.74% active;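 active = mean inhibition across duplicate retests at 20 µM reaching about 50%, limit read from the data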;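 also: inhibitors lower the FRET ratio by blocking Runt binding to CBFb-SMMHC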
Target sequence (Q01196 whole entry, looked up, the tested form may be a part): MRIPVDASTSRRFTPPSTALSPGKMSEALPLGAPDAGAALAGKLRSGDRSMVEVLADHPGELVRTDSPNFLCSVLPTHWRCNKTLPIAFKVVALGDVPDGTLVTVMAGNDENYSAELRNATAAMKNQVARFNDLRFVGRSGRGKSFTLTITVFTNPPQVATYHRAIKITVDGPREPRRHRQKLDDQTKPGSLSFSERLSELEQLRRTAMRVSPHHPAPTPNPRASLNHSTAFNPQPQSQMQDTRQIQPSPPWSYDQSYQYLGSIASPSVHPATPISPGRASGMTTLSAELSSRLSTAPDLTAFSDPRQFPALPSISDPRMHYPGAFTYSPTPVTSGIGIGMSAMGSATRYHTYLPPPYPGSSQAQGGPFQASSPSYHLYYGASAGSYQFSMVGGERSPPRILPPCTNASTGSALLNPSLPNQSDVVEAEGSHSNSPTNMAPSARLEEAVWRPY
Target sequence (Q13951 whole entry, looked up, the tested form may be a part): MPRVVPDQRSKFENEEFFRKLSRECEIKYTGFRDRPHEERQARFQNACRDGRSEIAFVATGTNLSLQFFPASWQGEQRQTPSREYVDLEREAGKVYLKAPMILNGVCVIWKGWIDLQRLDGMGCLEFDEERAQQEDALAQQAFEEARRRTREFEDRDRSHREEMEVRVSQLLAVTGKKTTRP
14-3-3 Bad PPI – disrupts binding of bovine 14-3-3 zeta to phospho-Bad peptide. P63103. TR-FRET 14-3-3zeta/Dy647-pBad peptide displacement, 1 h. inhibition, % at 21.7 µM. 220,000 tested, 0.71% active. AID 781;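 active = inhibition above about 70%, limit read from the data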
Hck-Nef inh – blocks Nef-activated human Hck kinase; AID 463187; inhibition, % at 20 µM; Recombinant Hck-YEEI plus Nef, Z-Lyte FRET kinase assay; 220,000 tested, 0.68% active;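 active = Hck-Nef kinase inhibition above about 50%, limit read from the data; inactive = inhibition below that limit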
TbHK1 inh – blocks Trypanosoma brucei hexokinase 1 activity | inhibition, % at 10 µM | 220,000 tested, 0.11% active | recombinant TbHK1, G6PDH-coupled NADH A340;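 active = inhibition of 50% or more in the single-dose primary screen; inactive = inhibition below 50%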
Runt-CBFb FRET – inhibitors of human RUNX1 Runt domain binding to CBFb. inhibition, % at 20 µM. 220,000 tested, 0.46% active. Cerulean-Runt/Venus-CBFb FRET ratio 530/480, 1 h. Q01196+Q13951;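 active = inhibition over about 50% at 20 µM in the single-dose screen, limit read from the data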
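test system = Cerulean-Runt domain fusion protein, energy donor | probe or stimulus = Venus-CBFb binding partner, 100 nM | incubation = two 1 h room-temperature incubations shielded from light | detection = fluorescence energy transfer, 422 nm excitation, 530/480 nm emission | measure = loss of energy transfer signal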
RanGTP-Imp inh – inhibitors of RanGTP-importin-beta interaction, primary screen, biochemical, FRET, CFP-Ran, YFP-importin-beta, homogeneous; AID 2216; inhibition, % (test concentration not listed); 300,000 tested, 1.1% active; cell-free CFP-Ran/YFP-importin-beta FRET ratio;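 active = more than half of the replicate wells show a fall in the fluorescence ratio signal beyond about 16%, limit read from the data, passing the limit was not always enough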
A number is an active result; 0 = inactive; ? = inconclusive; - = not tested or not shown; [ ] = another dose, or the depositor's remark.

SMILES	Runt-SMMHC FRET	14-3-3 Bad PPI	Hck-Nef inh	TbHK1 inh	Runt-CBFb FRET	RanGTP-Imp inh
COC(=O)c1[nH]c2ccc(Br)cc2c1NC(=O)CN1CCCCC1CCO (stereo not given)	0	90.9	0	0	-	0
O=C(CCCCCn1c(SCc2ccncc2)nc2ccccc2c1=O)NCc1ccco1	0	0	0	0	0	0
COC(=O)c1ccc2nc(NC(=O)C3CCCCC3)sc2c1	0	0	0	0	0	0
COC(=O)/C(C#N)=C/c1c(Oc2cccc(C)c2)nc2ccccn2c1=O	0	0	0	0	0	0
Cc1nnc(Sc2c(N)n(C)c(=O)[nH]c2=O)s1	0	0	0	0	0	19
Cc1c(O)ccc(/C=N/Nc2nc(-c3cccnc3)nc3ccccc23)c1O	0	0	0	0	0	0
Cc1c(C#N)c(N)nc2c3c(sc12)NC(=O)CC3c1ccc(Cl)cc1 (stereo not given)	0	0	0	0	0	0
Cc1cccn2c(=O)c3cc(C(=O)NCCN4CCOCC4)n(C)c3nc12	-	-	-	-	-	0
N[C@H]1C(O)O[C@H](CO)[C@@H](O)[C@@H]1O (stereo not given in full)	-	-	-	-	-	0
CCOc1ccc(CNc2ccc3c(c2)ncn3C(C)(C)C)cc1	-	-	-	-	-	19
Cc1ccc(-c2cc(C(=O)NCC3CCCO3)c3ccccc3n2)cc1C (stereo not given)	0	0	0	0	0	0
O=C(NNC(=O)C1CC(c2cccnc2)=NO1)Nc1cccc(F)c1 (stereo not given)	0	0	0	0	0	0
CC(C)S(=O)(=O)C1=NSC2=NC(=O)/C(=C\c3ccc(-c4ccccc4)o3)C(=N)N21	82	0	0	0	0	?
Cc1ccccc1C(=O)NNC(=O)/C=C/c1ccccc1	0	0	0	0	0	0
CC(C)(C)OC(=O)N1CCC[C@H]1c1nnc(SCC(=O)Nc2ccc(Br)cc2)o1	0	0	0	0	0	0
CCN(CC)c1ccc2c(Cl)c(Br)c(=O)oc2c1	0	0	0	0	0	43
COc1cc(NS(=O)(=O)c2ccc(N/C=C\C(=O)c3ccc(F)cc3)cc2)nc(OC)n1	72	0	0	0	0	0
CN(CC(=O)Nn1cnnc1)S(=O)(=O)c1ccccc1	0	73	0	0	0	0
COc1cc(/C=N/N=C2/NC(=O)C(CC(=O)O)S2)ccc1OCc1ccc(Cl)cc1 (stereo not given)	0	0	0	0	0	0
COc1cc([N+](=O)[O-])ccc1N/C=C/C(=O)c1cccs1	0	0	0	0	0	26.5
O=C(Cn1nnc(-c2cccs2)n1)NCCc1ccccc1	0	0	0	0	0	0
COc1ccc(CCC(=O)Nc2sccc2C#N)cc1	0	0	59.3	0	0	0
O=C(Nc1nc(-c2ccccc2)cs1)C1CCCCN1S(=O)(=O)c1ccc(Cl)cc1 (stereo not given)	0	0	0	0	0	0
O=c1cc(O)sc2ccccc12	0	0	0	0	0	16.5
CCn1ncc([N+](=O)[O-])c1C(=O)N1CCc2ccccc2C1	-	-	-	-	-	0
SMILES	Runt-SMMHC FRET	14-3-3 Bad PPI	Hck-Nef inh	TbHK1 inh	Runt-CBFb FRET	RanGTP-Imp inh
CC1CCCCN1CCCNC(=O)CCCN1C(=O)c2cccnc2Sc2ccccc21 (stereo not given)	-	-	-	-	-	0
N#C/C(=C(/O)c1ccc(-c2cccc([N+](=O)[O-])c2)o1)c1nc2ccccc2s1	0	92	0	0	0	0
CC1CC(C)CN(S(=O)(=O)CCNC(=O)c2ccccc2)C1 (stereo not given)	-	-	-	-	-	0
Cc1cc(-n2c(C)cc(C(=O)CSc3ncnc4ccccc34)c2C)no1	110	0	0	0	0	0
CCOC(=O)c1cc2c(=O)n3cccc(C)c3nc2n(Cc2ccco2)c1=NC(=O)c1ccccc1	-	0	0	0	93	106
N#Cc1c(SCc2nc3ccccc3[nH]2)nc2c(c1C(F)(F)F)CCC2	-	-	0	0	-	-
COC(=O)C1=CN(c2ccc(F)cc2)C=C(C(=O)OC)C1c1ccc([N+](=O)[O-])cc1	-	-	-	-	-	0
Cc1ccc(C2C3CSCC=C3C(C#N)=C(N)C2(C#N)C#N)cc1 (stereo not given)	0	0	0	0	0	16
O=c1[nH]c(N/N=C\c2ccc3c(c2)OCO3)nc2ccccc12	0	0	0	0	0	16.0
N#C/C(=C\c1ccc(-c2ccc(C(=O)O)cc2)o1)C(=O)NCC1CCCO1 (stereo not given)	0	0	0	0	0	30
COC(=O)C1=C(C)N=C2SC(C#N)=C(N)N2C1c1ccc(OCc2ccccc2)cc1 (stereo not given)	0	0	0	0	0	25
O=C(Cc1c(F)cccc1Cl)OCN1C(=O)c2ccccc2C1=O	-	-	-	-	-	0
O=C(Nc1cccnc1Cl)c1ccc(=O)oc1	0	0	0	0	0	0
Cc1cc(C(=O)NNC(=O)c2ccc(Cl)cc2Cl)c(C)o1	-	-	-	-	-	0
Cc1ccsc1/C=C(\C#N)C(=O)NC1CCS(=O)(=O)C1 (stereo not given)	0	0	0	0	0	0
CC(C)N1CC=C2C(C#N)=C(N)C(C#N)(C#N)[C@H](c3ccoc3)[C@H]2C1	60	0	0	0	0	55
Clc1ccccc1C1=CC(c2ccco2)n2ncnc2N1 (stereo not given)	0	0	0	0	0	43
COCC(COS(N)(=O)=O)C(C)C (stereo not given)	-	-	-	-	-	0
CC(=O)N1CCc2c(sc(NC(=O)c3ccc([N+](=O)[O-])o3)c2C#N)C1	0	0	0	0	0	0
Cc1ccc(C2=N/C(=C\N(C)C)C(=O)O2)cc1	0	0	0	0	0	17
CCCN(CCC)c1nc2ccccc2nc1C(C#N)C(=O)OC(C)COC (stereo not given)	-	0	0	0	-	23
NC(=O)CC1NC(=O)c2ccccc21 (stereo not given)	0	0	0	0	0	?
CCC(=O)Nc1ccccc1C(=O)OCc1ccc(C(=O)c2ccccc2)cc1	0	0	0	0	0	0
CN1CCc2c(sc3c2C(=O)NC(/C=C/c2ccco2)N3)C1 (stereo not given)	-	-	0	0	-	77.7
C/C(N)=C(/C#N)C(=O)COC(=O)c1cc(-c2ccc(Br)cc2)nc2ccccc12	0	0	0	0	0	0
SMILES	Runt-SMMHC FRET	14-3-3 Bad PPI	Hck-Nef inh	TbHK1 inh	Runt-CBFb FRET	RanGTP-Imp inh
Cc1ccc(C)c(NC(=S)N2CCN(CCO)CC2)c1	0	0	0	0	0	?
CN(C)c1ccc(S(=O)(=O)N2CCCCC2)cc1NC(=O)C1=NN(c2ccccc2)C(=O)CC1	-	-	-	-	-	0
CCn1c(SCC(=O)c2ccccc2)nc2sc3c(c2c1=O)CCN(C)C3	85	0	0	0	0	0
O=C(O)COCC(=O)Nc1ccc(OCCc2ccccc2)cc1	-	-	-	-	-	0
CC(C)(C)C(=O)Nc1nc(C2CCCN2S(=O)(=O)c2ccc(Cl)cc2)cs1 (stereo not given)	0	71.3	0	0	0	0
CCc1nnc(NS(=O)(=O)c2ccc(N/C=C/C(=O)c3ccc(OC)cc3)cc2)s1	50	0	0	0	0	0

Screening data as filed in PubChem BioAssay.
